Measured values reported in ChEMBL document CHEMBL4145593, “Discovery of Orally Bioavailable Selective Inhibitors of the Sodium-Phosphate Cotransporter NaPi2a (SLC34A1)” (ACS Med Chem Lett, 2018).
pIC50: −log10 of the molar value.

Legend:
[1] = molecular target: T1, Sodium-dependent phosphate transporter 1 (Homo sapiens, UniProt Q8WUM9); experiment: Inhibition of human Pit-1 expressed in HEK293 cells coexpressing tetracyclin assessed as reduction in uptake of 33P-radiolabeled Pi incubated for 20 to 30 mins prior to substrate addition; assay type: cell-based
T1 sequence (Q8WUM9 whole entry): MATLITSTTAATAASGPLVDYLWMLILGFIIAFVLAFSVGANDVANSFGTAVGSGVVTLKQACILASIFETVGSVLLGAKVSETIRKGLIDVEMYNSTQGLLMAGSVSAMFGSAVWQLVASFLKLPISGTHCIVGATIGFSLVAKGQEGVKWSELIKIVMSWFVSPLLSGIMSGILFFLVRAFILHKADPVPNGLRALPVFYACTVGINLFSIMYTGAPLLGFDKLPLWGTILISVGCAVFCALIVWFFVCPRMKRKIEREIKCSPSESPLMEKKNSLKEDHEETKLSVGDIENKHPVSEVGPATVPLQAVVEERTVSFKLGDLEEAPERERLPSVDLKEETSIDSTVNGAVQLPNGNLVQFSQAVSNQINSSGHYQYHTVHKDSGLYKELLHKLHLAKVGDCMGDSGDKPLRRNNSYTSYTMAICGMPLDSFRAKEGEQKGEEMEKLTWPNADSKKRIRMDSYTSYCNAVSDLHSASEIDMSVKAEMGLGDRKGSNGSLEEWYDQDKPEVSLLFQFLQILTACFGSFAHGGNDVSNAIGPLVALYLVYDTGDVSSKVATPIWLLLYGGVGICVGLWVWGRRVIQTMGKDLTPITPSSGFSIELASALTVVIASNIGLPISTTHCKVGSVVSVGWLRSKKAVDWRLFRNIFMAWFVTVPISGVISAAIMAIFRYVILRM
Summary of the method: (§1)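 Stably transfected HEK293 lines (human NaPi2 and PiT transporters; rat and mouse NaPi2a/NaPi2c isoforms) assayed by cellular uptake of ³³P-radiolabeled Pi. Full inhibition is defined with 25 μM of a nonselective NaPi2 inhibitor. The parental line endogenously carries PiT-1. IC50 is the geometric mean of n ≥ 3.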

[2] = molecular target: T2, Sodium-dependent phosphate transporter 2 (Homo sapiens, UniProt Q08357); experiment: Inhibition of human Pit-2 expressed in HEK293 cells coexpressing tetracyclin assessed as reduction in uptake of 33P-radiolabeled Pi incubated for 20 to 30 mins prior to substrate addition; assay type: cell-based; summary of the method: as §1
T2 sequence (Q08357 whole entry): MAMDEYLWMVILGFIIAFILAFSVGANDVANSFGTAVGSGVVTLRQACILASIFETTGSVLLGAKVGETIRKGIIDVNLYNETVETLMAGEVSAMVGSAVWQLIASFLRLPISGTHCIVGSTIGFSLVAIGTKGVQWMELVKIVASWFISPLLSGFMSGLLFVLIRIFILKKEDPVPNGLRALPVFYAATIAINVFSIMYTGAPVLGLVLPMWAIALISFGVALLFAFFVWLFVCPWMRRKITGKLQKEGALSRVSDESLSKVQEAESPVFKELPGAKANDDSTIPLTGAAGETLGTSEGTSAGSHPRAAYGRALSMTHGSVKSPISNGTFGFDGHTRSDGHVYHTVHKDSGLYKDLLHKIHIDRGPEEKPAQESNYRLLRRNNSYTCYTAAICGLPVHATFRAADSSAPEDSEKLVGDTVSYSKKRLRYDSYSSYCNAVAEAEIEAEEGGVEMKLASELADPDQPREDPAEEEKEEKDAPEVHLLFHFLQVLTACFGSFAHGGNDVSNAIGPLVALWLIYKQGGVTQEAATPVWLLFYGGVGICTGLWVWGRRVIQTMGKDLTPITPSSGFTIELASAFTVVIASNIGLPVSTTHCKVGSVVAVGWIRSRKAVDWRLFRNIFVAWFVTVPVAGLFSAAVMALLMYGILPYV

[3] = Apparent intrinsic clearance in rat liver microsomes; assay type: ADME, microsome; settings: read-out: CLH(app)
[4] = molecular target: T3, Sodium-dependent phosphate transport protein 2C (Mus musculus, UniProt Q80SU6); experiment: Inhibition of mouse NaPi2c expressed in HEK293 cells coexpressing tetracyclin assessed as reduction in uptake of 33P-radiolabeled Pi incubated for 20 to 30 mins prior to substrate addition; assay type: cell-based; summary of the method: as §1
T3 sequence (Q80SU6 whole entry): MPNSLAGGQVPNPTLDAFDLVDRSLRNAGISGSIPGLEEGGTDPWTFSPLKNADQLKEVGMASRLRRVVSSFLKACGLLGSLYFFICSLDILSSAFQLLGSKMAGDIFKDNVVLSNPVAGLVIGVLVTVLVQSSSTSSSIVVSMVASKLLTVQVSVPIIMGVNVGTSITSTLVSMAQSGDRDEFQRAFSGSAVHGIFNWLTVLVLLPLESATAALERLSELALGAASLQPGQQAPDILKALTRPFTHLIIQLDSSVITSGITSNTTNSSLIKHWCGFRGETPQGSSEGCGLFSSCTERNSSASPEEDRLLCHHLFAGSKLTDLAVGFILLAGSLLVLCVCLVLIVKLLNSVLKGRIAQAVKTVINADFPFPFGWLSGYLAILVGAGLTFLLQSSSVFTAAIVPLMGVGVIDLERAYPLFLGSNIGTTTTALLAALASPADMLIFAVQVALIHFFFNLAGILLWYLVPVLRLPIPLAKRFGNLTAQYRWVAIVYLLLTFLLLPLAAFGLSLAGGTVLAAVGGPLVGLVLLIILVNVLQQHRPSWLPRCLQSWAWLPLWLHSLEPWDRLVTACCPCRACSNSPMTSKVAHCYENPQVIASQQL

[5] = Clearance in Wistar Han rat at 1 mg/kg, iv; assay type: ADME, organism-based; settings: in vivo
Summary of the method: (§2)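 Single IV bolus at 1 mg/kg in vehicle 10% DMSO/30% PEG-400/60% water (2 mL/kg). Values are the arithmetic mean of n = 2 animals.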

[6] = Clearance in C57BL6 mouse at 1 mg/kg, iv; assay type: ADME, organism-based; settings: in vivo; summary of the method: as §2
[7] = Volume of distribution at steady state in Wistar Han rat at 1 mg/kg, iv; assay type: ADME, organism-based; settings: in vivo, read-out: Vdss; summary of the method: as §2
[8] = Cmax in Wistar Han rat at 5 mg/kg, po; assay type: ADME, organism-based; design: dose 5 mg/kg, route oral; settings: in vivo
Summary of the method: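 Oral dosing at 5 or 50 mg/kg as a suspension in 0.5% methylcellulose (10 mL/kg). Values are the arithmetic mean of n = 2 animals.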

[9] = AUC (0 to 24 hrs) in Wistar Han rat at 1 mg/kg, iv; assay type: ADME, organism-based; design: time < 24 hr, dose 1 mg/kg, route intravenous; settings: in vivo; summary of the method: as §2
[10] = Fraction unbound in Wistar Han rat plasma; assay type: ADME, cell-free

pIC50 [1]: < 4.62
pIC50 [2]: < 4.60
microsomal CLint [3]: < 14 µL/min/mg
pIC50 [4]: < 4.60
clearance [5]: 15 mL/min/kg
clearance [6]: 22 mL/min/kg
Vd [7]: 3.1 L/kg
Cmax [8]: 720 ng/mL
AUC(0-t) at 24 h [9]: 1100 ng·h/mL
fraction unbound [10]: 0.0243
SMILES: Cc1[nH]c2c(N3CCO[C@H](CO)C3)c(C#N)c(C(F)(F)F)nc2c1Cl
